The values that follow come from ChEMBL document CHEMBL4699485, “Discovery and Development of SPR519 as a Potent, Selective, and Orally Bioavailable Inhibitor of PI3Kα and mTOR Kinases for the Treatment of Solid Tumors” (J Med Chem, 2020).

One data set has as its system SK-OV-3. The experiment in a line: Antiproliferative activity against human SK-OV-3 cells after 48 hrs by MTT assay. The format is functional, cell-based. Conditions: SK-OV-3, 48 h. The method, boiled down: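 SK-OV-3 cells grown in McCoy's 5a with 10% FBS, 100 U/mL penicillin and 100 µg/mL streptomycin at 37 °C, 5% CO2, seeded at 10000 cells/well. Treated 48 h across 20 µM–0.001 µM. MTT (5 mg/mL in PBS) added for 4 h, DMSO solubilization, absorbance read at 550 nm. Four-parameter curve fit of % inhibition.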

Data set [1] can be described thus: Metabolic stability in mouse liver microsomes assessed as parent compound remaining at 10 uM remaining after 120 mins in presence of NADPH by HPLC analysis. It is filed as ADME, Microsome. Conditions: read-out: Stabilty. The gist of the method:
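Compound at 10 µM was incubated with 0.5 mg/mL liver microsomes and 1 mM NADPH (final). Samples were taken at 0, 15, 30, 60 and 120 min and stopped with acetonitrile, then centrifuged and the supernatant analysed by HPLC. Percent parent remaining was set relative to the 0 min peak area (100%).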

Data set [2] can be described thus: AUC in Swiss mouse at 3 mg/kg, po via gavage by LC-MS/MS analysis. It is filed as ADME, organism-based. Particulars: in vivo. Further details: dose 3 mg/kg. The method, boiled down: (§1)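 Female Swiss mice (n=3/group), fasted overnight, given single oral gavage dose in 0.5% CMC/0.5% Tween 80 (10 mL/kg) at 1, 3 or 10 mg/kg. Serial blood sampling at 0.16–8 h into heparinized tubes. Plasma extracted with acetonitrile containing verapamil internal standard and quantified by LC-MS/MS. Cmax, Tmax, AUC and t1/2 derived from the concentration–time profile.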

Data set [3] is described as follows: Tmax in Swiss mouse at 3 mg/kg, po via gavage by LC-MS/MS analysis. Conditions: in vivo. It is filed as ADME, organism-based. The method, boiled down: (§2)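 Female Swiss mice (n=3/group) were fasted overnight, then gavaged with compound in 0.5% CMC/0.5% Tween 80 at 10 mL/kg. Serial blood samples at 0.16, 0.5, 1, 2, 4, 6 and 8 h were taken into heparinized tubes and spun to plasma. Plasma was extracted with acetonitrile containing verapamil (400 ng/mL) and quantified by LC-MS/MS against plasma calibration curves. Tmax was derived from the concentration–time profile.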

A further data set is filed under the species Homo sapiens. Kind of data set: Channel blockade of human ERG G601S mutant expressed in mammalian expression system assessed as effect on surface expression of channel at 1 to 30 uM by HERG-Lite assay. Particulars: dose microM 1-30. The gist of the method: (§3)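 HERG-lite assay scoring both channel blocking and trafficking inhibition, with test compound at 1, 10 and 30 µM. Geldanamycin (1 µM) served as the trafficking-inhibition reference and astemizole as the standard hERG binder.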

Data set [4] deals with Voltage-gated inwardly rectifying potassium channel KCNH2 (Homo sapiens, UniProt Q12809). Kind of data set: Inhibition of human ERG channel trafficking expressed in mammalian expression system at 1 to 30 uM by HERG-Lite assay. Conditions: dose 1-30 µM. The method, boiled down:
as §3

In another data set the target is Cytochrome P450 2D6 (Homo sapiens, UniProt P10635). Kind of data set: Inhibition of CYP2D6 in human liver microsomes using isoform-specific probe substrates preincubated for 5 mins followed by NADPH addition by LC-MS/MS analysis. The format is ADME. The method, boiled down:
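Human liver microsomes premixed with buffer and a CYP-specific FDA-recommended probe substrate, then spiked with inhibitor, in duplicate. After 5 min preincubation at 37 °C, reaction started with NADPH and run at 37 °C for a set time, then quenched. Metabolite formation quantified by HPLC/LC-MS/MS to derive the concentration giving 50% inhibition.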

Data set [5] has as its target RAC-gamma serine/threonine-protein kinase (Homo sapiens) (UniProt Q9Y243). The experiment in a line: Inhibition of human AKT3 at 1 uM using fluorescently labeled peptide substrate measured after 3 hrs by microfluidic mobility shift assay relative to control. The gist of the method: (§4)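 Single-concentration screen at 1 µM in duplicate, 1% final DMSO. Kinase (typically 1 nM), fluorescently labeled peptide substrate (typically 1 µM), ATP at Km and Mg²⁺ incubated about 3 h at 25 °C, then EDTA-quenched. Substrate and phosphorylated product separated by microfluidic electrophoresis and quantified by fluorescence.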

Data set [6] addresses Receptor tyrosine-protein kinase erbB-2 (Homo sapiens) (UniProt P04626). Kind of data set: Inhibition of human ERBB2 at 1 uM using fluorescently labeled peptide substrate measured after 3 hrs by microfluidic mobility shift assay relative to control. The method, boiled down:
as §4

The target of data set [7] is Ribosomal protein S6 kinase beta-2 (Homo sapiens) (UniProt Q9UBS0). Kind of data set: Inhibition of human RPS6KB2 at 1 uM using fluorescently labeled peptide substrate measured after 3 hrs by microfluidic mobility shift assay relative to control. The gist of the method:
as §4

Data set [8] has as its target Phosphatidylinositol 4,5-bisphosphate 3-kinase catalytic subunit delta isoform (Homo sapiens) (UniProt O00329). Kind of data set: Inhibition of human PI3kdelta at 1 uM using fluorescently labeled peptide substrate measured after 3 hrs by microfluidic mobility shift assay relative to control. The method, boiled down:
as §4

For data set [9], the target named is Sphingosine kinase 1 (Homo sapiens) (UniProt Q9NYA1). Kind of data set: Inhibition of human SPHK1 at 1 uM using fluorescently labeled peptide substrate measured after 3 hrs by microfluidic mobility shift assay relative to control. The gist of the method: as §4
Sphingosine kinase 1 (Homo sapiens), sequence (Q9NYA1 whole entry): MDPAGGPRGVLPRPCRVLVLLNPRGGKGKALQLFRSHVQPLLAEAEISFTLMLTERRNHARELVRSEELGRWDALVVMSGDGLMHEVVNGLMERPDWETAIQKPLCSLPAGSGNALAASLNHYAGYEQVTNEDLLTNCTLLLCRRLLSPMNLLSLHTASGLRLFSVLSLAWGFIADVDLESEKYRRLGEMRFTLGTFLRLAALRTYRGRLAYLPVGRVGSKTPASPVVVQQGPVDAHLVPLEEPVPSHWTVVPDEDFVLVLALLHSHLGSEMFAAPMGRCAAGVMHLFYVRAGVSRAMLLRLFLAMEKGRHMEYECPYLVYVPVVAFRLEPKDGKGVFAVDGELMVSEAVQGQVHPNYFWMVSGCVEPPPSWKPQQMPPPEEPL
In data set [10] the target is Cyclin-dependent kinase 7 (Homo sapiens) (UniProt P50613). Kind of data set: Inhibition of human CDK7 at 1 uM using fluorescently labeled peptide substrate measured after 3 hrs by microfluidic mobility shift assay relative to control. The gist of the method: as §4
Cyclin-dependent kinase 7 (Homo sapiens), sequence (P50613 whole entry): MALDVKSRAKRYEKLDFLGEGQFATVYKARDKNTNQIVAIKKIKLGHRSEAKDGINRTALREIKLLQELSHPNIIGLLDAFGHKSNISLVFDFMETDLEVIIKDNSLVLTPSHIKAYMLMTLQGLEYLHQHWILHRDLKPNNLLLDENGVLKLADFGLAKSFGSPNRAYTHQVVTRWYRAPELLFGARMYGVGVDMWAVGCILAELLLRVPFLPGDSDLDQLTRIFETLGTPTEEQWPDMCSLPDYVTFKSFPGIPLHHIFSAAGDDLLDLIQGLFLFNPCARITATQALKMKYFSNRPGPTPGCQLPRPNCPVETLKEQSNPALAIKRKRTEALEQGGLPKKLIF
A short description of data set [11]: AUC in Swiss mouse at 1 mg/kg, po via gavage by LC-MS/MS analysis. It is filed as ADME, organism-based. Also on record: dose 1 mg/kg. Particulars: in vivo. The method, boiled down:
as §1

Data set [12] in a line: Cmax in Swiss mouse at 1 mg/kg, po via gavage by LC-MS/MS analysis. The format is ADME, organism-based. Also on record: route oral, dose 1 mg/kg. Conditions: in vivo. The gist of the method: as §1
Data set [13] in a line: Tmax in Swiss mouse at 1 mg/kg, po via gavage by LC-MS/MS analysis. The format is ADME, organism-based. Conditions: in vivo. The gist of the method:
as §2

Data set [14] in a line: Elimination half life in Swiss mouse at 1 mg/kg, po via gavage by LC-MS/MS analysis. It is filed as ADME, organism-based. Particulars: in vivo, read-out: beta t1/2 (converted). The gist of the method: as §1
A short description of data set [15]: Toxicity in Swiss mouse assessed as piloerection at 30 mg/kg, po administered twice daily via gavage for 12 days and measured on day 9. Particulars: in vivo, 288 h, time 12 day. It is filed as organism-based. The method, boiled down:
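Female Swiss mice (4 treated, 2 controls) were gavaged twice daily for 12 days, with compound in 0.5% CMC and Tween 80. Clinical signs including body coat, body weight, temperature, feed intake and general activity were monitored daily.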

Data set [16] can be described thus: Toxicity in Swiss mouse assessed as morphological changes in uterus at 30 mg/kg, po administered twice daily via gavage for 5 days and measured post last dose. The format is organism-based. Conditions: in vivo, 120 h, time 5 day. The gist of the method: (§5)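 Female Swiss mice (3 treated, 2 controls) were gavaged twice daily for 5 days, with compound in 0.5% CMC and Tween 80. After the last dosing the animals were sacrificed. Liver, kidney, lung, uterus and brain were excised and inspected visually for morphology and color change.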

A short description of data set [17]: Toxicity in Swiss mouse assessed as morphological changes in brain at 30 mg/kg, po administered twice daily via gavage for 5 days and measured post last dose. The format is organism-based. Conditions: in vivo, 120 h, time 5 day. The method, boiled down:
as §5

Data set [18] is described as follows: Toxicity in Swiss mouse assessed as discoloration of liver at 30 mg/kg, po administered twice daily via gavage for 5 days and measured post last dose. It is filed as organism-based. Particulars: in vivo, 120 h, time 5 day. The gist of the method: as §5
A short description of data set [19]: Drug level in Swiss mouse uterus at 30 mg/kg, po administered twice daily via gavage for 5 days and measured post last dose by LC-MS/MS analysis. Conditions: time 5 day, read-out: Drug uptake. It is filed as ADME, organism-based. The method, boiled down: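 Female Swiss mice (n=3) given 30 mg/kg in 0.5% CMC/Tween 80 by oral gavage twice daily for 5 days, with two vehicle controls. After sacrifice, liver, kidney, lung, uterus and brain were collected, homogenized in water and solvent-extracted. Drug concentration (ng/g) measured by LC-MS/MS.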

Active and inactive are the calls of the source. The rule behind the calls is not given here.

What is called EC50 is the concentration giving half of the maximal effect. Read a low EC50 as an effect from little substance. One may read the AUC as concentration integrated over time. Low values mean low exposure, high ones high exposure. Broadly, the Tmax is the time from dosing to the highest level. As a reminder, the IC50 is the concentration that inhibits the measured activity by half. A higher IC50 goes with weaker potency. Broadly, the inhibition is the drop in the measured response relative to a control, in per cent. Usually Cmax stands for the highest concentration seen after dosing.

Phosphatidylinositol 4,5-bisphosphate 3-kinase catalytic subunit delta isoform (Homo sapiens), sequence (O00329 whole entry, canonical isoform): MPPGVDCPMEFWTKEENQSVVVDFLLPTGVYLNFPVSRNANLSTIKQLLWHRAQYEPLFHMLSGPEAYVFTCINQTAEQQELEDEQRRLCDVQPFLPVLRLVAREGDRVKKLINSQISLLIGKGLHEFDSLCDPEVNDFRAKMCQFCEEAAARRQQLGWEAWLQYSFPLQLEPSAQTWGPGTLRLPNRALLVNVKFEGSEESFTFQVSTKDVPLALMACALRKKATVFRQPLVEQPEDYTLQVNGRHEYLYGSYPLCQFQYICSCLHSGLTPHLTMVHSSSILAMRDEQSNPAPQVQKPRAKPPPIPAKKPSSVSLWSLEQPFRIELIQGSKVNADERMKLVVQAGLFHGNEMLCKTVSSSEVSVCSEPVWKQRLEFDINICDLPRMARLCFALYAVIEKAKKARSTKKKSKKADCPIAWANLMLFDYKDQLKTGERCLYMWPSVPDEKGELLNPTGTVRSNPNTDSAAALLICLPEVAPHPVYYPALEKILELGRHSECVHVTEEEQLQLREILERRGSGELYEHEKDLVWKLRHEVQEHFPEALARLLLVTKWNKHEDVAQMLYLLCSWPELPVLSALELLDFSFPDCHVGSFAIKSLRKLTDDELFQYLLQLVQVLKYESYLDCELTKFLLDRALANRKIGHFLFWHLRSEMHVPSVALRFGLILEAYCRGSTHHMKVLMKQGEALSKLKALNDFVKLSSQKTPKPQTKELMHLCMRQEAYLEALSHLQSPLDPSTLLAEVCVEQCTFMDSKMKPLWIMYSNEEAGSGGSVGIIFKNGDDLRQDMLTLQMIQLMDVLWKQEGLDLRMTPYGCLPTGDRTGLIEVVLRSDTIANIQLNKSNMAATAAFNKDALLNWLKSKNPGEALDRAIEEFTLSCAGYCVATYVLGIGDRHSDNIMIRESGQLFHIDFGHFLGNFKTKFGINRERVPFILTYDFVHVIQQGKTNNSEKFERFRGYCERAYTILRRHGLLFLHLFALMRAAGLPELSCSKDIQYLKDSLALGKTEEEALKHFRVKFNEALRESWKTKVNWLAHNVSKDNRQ
RAC-gamma serine/threonine-protein kinase (Homo sapiens), sequence (Q9Y243 whole entry): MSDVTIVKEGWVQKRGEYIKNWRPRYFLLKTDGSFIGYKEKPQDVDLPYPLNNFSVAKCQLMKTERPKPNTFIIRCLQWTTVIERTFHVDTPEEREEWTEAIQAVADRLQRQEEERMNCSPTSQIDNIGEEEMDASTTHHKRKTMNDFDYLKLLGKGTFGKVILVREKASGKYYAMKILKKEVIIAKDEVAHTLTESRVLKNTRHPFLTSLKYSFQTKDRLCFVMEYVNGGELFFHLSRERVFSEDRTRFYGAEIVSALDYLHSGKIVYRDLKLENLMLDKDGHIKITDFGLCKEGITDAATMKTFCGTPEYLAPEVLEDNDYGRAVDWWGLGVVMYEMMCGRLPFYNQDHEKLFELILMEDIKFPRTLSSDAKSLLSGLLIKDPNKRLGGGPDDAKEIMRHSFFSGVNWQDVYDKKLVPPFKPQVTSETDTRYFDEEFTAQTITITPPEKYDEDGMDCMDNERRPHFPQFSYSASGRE
Cytochrome P450 2D6, sequence (P10635 whole entry, canonical isoform): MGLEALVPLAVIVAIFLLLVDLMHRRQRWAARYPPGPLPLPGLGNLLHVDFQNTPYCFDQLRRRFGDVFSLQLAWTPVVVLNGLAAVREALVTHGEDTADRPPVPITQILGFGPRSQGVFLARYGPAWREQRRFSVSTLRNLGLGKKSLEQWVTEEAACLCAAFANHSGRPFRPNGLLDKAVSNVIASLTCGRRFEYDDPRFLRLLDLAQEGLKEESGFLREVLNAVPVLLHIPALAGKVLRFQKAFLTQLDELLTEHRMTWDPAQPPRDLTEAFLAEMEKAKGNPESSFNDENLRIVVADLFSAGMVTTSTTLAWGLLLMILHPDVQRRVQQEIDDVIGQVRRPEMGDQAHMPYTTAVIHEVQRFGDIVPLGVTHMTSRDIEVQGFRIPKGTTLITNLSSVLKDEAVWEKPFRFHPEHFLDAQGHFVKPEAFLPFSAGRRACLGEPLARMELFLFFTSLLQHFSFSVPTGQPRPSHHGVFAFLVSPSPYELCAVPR
Ribosomal protein S6 kinase beta-2 (Homo sapiens), sequence (Q9UBS0 whole entry): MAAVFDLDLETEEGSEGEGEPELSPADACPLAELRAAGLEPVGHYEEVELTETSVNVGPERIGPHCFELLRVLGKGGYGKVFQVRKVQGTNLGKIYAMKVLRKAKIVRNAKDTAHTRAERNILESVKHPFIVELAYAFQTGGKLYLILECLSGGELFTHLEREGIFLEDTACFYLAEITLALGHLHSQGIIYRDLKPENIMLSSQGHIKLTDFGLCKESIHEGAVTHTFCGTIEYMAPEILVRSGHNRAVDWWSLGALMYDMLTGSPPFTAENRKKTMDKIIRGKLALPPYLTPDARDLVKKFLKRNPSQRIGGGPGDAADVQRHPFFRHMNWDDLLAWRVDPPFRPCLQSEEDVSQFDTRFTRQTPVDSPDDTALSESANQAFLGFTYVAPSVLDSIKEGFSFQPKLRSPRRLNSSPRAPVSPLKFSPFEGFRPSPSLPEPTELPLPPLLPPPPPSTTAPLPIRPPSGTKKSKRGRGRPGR
Receptor tyrosine-protein kinase erbB-2 (Homo sapiens), sequence (P04626 whole entry): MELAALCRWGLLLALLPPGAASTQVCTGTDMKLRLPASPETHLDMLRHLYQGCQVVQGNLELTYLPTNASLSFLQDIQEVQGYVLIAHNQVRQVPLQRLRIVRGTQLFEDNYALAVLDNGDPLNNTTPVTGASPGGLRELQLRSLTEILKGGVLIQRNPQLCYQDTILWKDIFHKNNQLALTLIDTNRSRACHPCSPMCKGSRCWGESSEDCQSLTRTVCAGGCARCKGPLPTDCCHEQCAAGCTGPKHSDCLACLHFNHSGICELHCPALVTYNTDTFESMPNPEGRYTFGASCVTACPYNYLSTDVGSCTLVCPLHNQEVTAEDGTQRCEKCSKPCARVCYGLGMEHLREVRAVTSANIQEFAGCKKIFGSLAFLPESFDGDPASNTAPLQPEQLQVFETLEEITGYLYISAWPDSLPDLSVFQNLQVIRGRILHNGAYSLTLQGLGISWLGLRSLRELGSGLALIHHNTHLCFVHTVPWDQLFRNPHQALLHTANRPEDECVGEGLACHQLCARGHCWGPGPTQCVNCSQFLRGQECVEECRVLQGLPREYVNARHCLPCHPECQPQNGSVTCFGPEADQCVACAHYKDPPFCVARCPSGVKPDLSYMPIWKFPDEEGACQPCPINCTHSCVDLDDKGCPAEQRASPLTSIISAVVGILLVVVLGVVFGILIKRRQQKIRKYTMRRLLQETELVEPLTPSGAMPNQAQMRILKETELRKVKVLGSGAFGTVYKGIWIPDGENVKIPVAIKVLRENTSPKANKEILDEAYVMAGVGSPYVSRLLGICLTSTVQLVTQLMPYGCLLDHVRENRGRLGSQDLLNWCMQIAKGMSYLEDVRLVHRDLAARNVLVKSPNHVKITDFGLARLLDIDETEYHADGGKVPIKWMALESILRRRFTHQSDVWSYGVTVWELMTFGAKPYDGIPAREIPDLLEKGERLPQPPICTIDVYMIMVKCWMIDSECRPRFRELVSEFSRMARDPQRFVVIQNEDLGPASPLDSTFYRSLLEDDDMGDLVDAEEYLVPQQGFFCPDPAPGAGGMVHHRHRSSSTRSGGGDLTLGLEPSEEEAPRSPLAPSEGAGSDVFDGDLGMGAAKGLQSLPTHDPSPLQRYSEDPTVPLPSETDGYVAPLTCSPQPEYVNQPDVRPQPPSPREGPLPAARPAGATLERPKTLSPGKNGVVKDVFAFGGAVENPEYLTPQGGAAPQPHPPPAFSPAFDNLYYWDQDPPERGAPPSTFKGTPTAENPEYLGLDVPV

`CN(C)C(=O)c1ccc(Oc2nc(-c3cnc(N)s3)nc(N3CCOCC3)n2)cc1`: in the data set on SK-OV-3, the EC50 came to 500 nM. In data set [1], the remaining at 2 h, 10 µM was 103%. The figures for the AUC in [2] and in [11] were 32.1 µM·h and 26.9 µM·h, respectively. Further, the Tmax in data set [3] was 1.5 h; in data set [13], 1.33 h. For the same compound, the result in the data set filed under Homo sapiens was Active. The “inhibition (INH)” value in data set [4] was “Not Active”. The same compound displayed a half-inhibitory concentration (IC50) on Cytochrome P450 2D6 of more than 10000 nM. Besides, the inhibition in data set [5] was -1%; in data set [6], -1%; in data set [7], -3%; in [8], 88%; in data set [9], -1%; in data set [10] it was -10%. The compound further showed a Cmax in data set [12] of 5.01 µM. Moreover, in data set [14], the half-life is 2.66 h. For the same compound, the Activity entry was “Toxic” in data set [15], “Non-Toxic” in data set [16], “Non-Toxic” in data set [17] and “Toxic” in data set [18]. The concentration at 120 h in [19] was 10 ng/g.
